From PMC10905692 (ACS Omega, 2024)
Entries after “also recorded” stand apart in the source; their conditions may differ.

Key:
[1] = target: T1, PTP1B (Homo sapiens, UniProt P18031); test: PTP1B inhibitory assay; type: biochemical
T1 sequence (P18031 1-435): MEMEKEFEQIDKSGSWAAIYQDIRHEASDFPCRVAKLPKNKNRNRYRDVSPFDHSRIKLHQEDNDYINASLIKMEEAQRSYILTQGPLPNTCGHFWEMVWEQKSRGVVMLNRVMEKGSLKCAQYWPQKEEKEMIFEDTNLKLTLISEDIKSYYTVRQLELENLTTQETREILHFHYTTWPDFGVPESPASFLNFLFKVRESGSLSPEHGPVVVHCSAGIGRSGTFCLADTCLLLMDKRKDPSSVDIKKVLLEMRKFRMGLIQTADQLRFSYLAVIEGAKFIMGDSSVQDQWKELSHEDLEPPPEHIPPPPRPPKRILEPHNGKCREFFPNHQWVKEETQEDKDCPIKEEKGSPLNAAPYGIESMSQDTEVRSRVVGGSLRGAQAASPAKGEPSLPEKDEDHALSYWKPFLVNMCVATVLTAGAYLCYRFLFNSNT

[2] = target: T1, PTP1B; test: Enzyme kinetic assay; type: biochemical; details: for kinetic mode: Lineweaver–Burk plots; for KIS: inhibition constant for enzyme–substrate complex
Outline: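 Human recombinant PTP1B in Tris-HCl pH 7.5 buffer (25 mM Tris, 1 mM EDTA, 2 mM 2-mercaptoethanol, 1 mM dithiothreitol); test compounds dissolved in DMSO. Steady-state rates were taken across varied inhibitor and substrate concentrations and analysed by Lineweaver–Burk and Dixon plots. KI and KIS came from secondary plots of slopes or 1/Vmax intercepts vs inhibitor concentration (eqs 2–4). Reversibility was judged from activity vs enzyme concentration at several inhibitor levels.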

[3] = target: T1, PTP1B; test: Fluorescence quenching measurement of binding affinity; details: for n (number of binding sites) / KSV (Stern–Volmer constant): fluorescence quenching; for KSV (Stern–Volmer constant): 0–25 μM inhibitor
Outline: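 Intrinsic fluorescence quenching of human recombinant PTP1B, at the enzyme level of the activity assays, in assay buffer. Test compound was added at 0, 1.6, 3.2, 6.2, 12.5 and 25 μM. Emission spectra were recorded over 300–400 nm with 250 nm excitation and 2 nm slits. KSV was obtained by Stern–Volmer analysis; binding constant KA and number of sites n from eqs 9–10.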

[4] = target: T1, PTP1B; test: Time-dependent assays and progress curves; type: biochemical
Outline: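 PTP1B was preincubated with test compound for 0, 5, 10, 15, 30, 45, 60 or 75 min (0.2 μM), then residual activity was read. Progress curves were recorded at actual substrate concentration across several inhibitor concentrations by absorbance at 405 nm, […] the ~10 min lag. vi, vs, kobs and Ki app were fitted with eqs 5–8. kobs was plotted against inhibitor concentration to give k3 and k4.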

[5] = Ki (inhibition constant), estimated using Dixon plots
[6] = KI, inhibition constant for free enzyme, secondary plots

CC1(C)C=Cc2c(cc(O)c3c2O[C@H](c2ccc(O)cc2)[C@@H](O)C3=O)O1 [Compound 5, yukovanol]
IC50 [1]: 3.07 ± 0.2 µM | fold effective vs mother compound ([1]; pyran compound 5 vs 6): 9 fold | Ki [2, 5]: 3.46 µM | kinetic mode [2]: noncompetitive inhibitor | Kd [3]: 1110 µM | n (number of binding sites) [3]: 1.20 | KSV (Stern–Volmer constant) [3]: 0.0132 × 10^5 L·mol^–1

O=c1cc(-c2ccc(O)cc2)oc2cc(O)cc(O)c12 [Compound 8, apigenin]
IC50 [1]: 5.99 ± 0.5 µM | Ki [2, 5]: 2.9 µM | kinetic mode [2]: competitive | Kd [3]: 769 µM | n (number of binding sites) [3]: 1.02 | KSV (Stern–Volmer constant) [3]: 0.0056 × 10^5 L·mol^–1

CC1(C)C=Cc2c(cc(O)c3c2O[C@H](c2ccccc2)[C@H](O)C3=O)O1 [Compound 2, (2R,3S)-3,5-dihydroxy-8,8-dimethyl-2-phenyl-2,3-dihydro-4H,8H-pyrano[2,3-f]chromen-4-one]
IC50 [1]: 2.24 ± 0.5 µM | Ki [2, 5]: 1.04 µM | kinetic mode [2]: competitive inhibitors | Kd [3]: 370 µM | n (number of binding sites) [3]: 1.16 | KSV (Stern–Volmer constant) [3]: 0.0304 × 10^5 L·mol^–1

O=c1cc(-c2ccc(O)cc2O)oc2cc(O)cc(O)c12 [Compound 10, norartocarpetin]
IC50 [1]: 3.39 ± 0.2 µM | Ki [2, 6]: 2.68 µM | Ki [2, 5]: 2.71 µM | kinetic mode [2]: mixed-type inhibitions; also recorded: mixed type I | KIS ([2]; secondary plots): 5.23 µM | Kd [3]: 833 µM | n (number of binding sites) [3]: 1.06 | KSV (Stern–Volmer constant) [3]: 0.0124 × 10^5 L·mol^–1

CC1(C)C=Cc2c(cc(O)c3c2O[C@H](c2ccccc2)[C@@H](O)C3=O)O1 [Compound 1, (2R,3R)-3,5-dihydroxy-8,8-dimethyl-2-phenyl-2,3-dihydro-4H,8H-pyrano[2,3-f]chromen-4-one]
fold more effective (inhibition activity) ([1]; trans 1 vs cis 2): 13 fold | Ki [2, 5]: 0.07 µM | kinetic mode [2]: competitive mode; also recorded: competitive inhibitors | reversibility of the inhibitor to the enzyme ([2]; initial velocity plots at different inhibitor concentrations): typical reversibility | Ki [4]: 0.0641 µM | time-dependent inhibition type ([4]; preincubation 0–75 min, kobs vs inhibitor concentration linear): simple slow-binding inhibitor; also recorded: slow binding mode; also recorded: slow binding characteristics | k3 ([4]; slow-binding, progress curves): 0.2262 μM^–1 min^–1 | k4 ([4]; slow-binding, progress curves): 0.0145 min^–1 | Kd [3]: 27.8 µM | n (number of binding sites) [3]: 1.09 | KSV (Stern–Volmer constant) [3]: 0.4375 × 10^5 L·mol^–1

O=C1c2c(O)cc(O)cc2O[C@H](c2ccc(O)cc2)[C@H]1O [Compound 6, dihydrokaempferol]
IC50 [1]: 35.4 ± 0.7 µM | Ki [2, 5]: 34.7 µM | kinetic mode [2]: noncompetitive | Kd [3]: 10000 µM | n (number of binding sites) [3]: 0.79 | KSV (Stern–Volmer constant) [3]: 0.0002 × 10^5 L·mol^–1

O=c1cc(-c2ccc(O)cc2)oc2cc(O[C@@H]3O[C@H](CO)[C@@H](O)[C@H](O)[C@H]3O)cc(O)c12 [Compound 13, apigenin-7-O-β-D-glucopyranoside]
IC50 [1]: 0.22 ± 0.3 µM | fold better inhibition than mother skeleton ([1]; glycosides 11 vs 6 and 13 vs 8): 27 fold | Ki [2, 6]: 0.18 µM | Ki [2, 5]: 0.18 µM | kinetic mode [2]: mixed type I | KIS ([2]; secondary plots): 0.80 µM | Kd [3]: 22.1 µM | n (number of binding sites) [3]: 0.97 | KSV (Stern–Volmer constant) [3]: 0.3803 × 10^5 L·mol^–1

CC1(C)C=Cc2c(cc(O)c3c(=O)cc(-c4ccc(O)cc4)oc23)O1 [Compound 7, atalantoflavone]
IC50 [1]: 1.19 ± 0.3 µM | Ki [2, 5]: 0.45 µM | kinetic mode [2]: competitive | Kd [3]: 72.5 µM | n (number of binding sites) [3]: 0.93 | KSV (Stern–Volmer constant) [3]: 0.0569 × 10^5 L·mol^–1
